Reference: ChEMBL document CHEMBL5357022, “Fluorinated Isoindolinone-Based Glucosylceramide Synthase Inhibitors with Low Human Dose Projections” (ACS Med Chem Lett, 2024)

Key:
[1] = target: T1, Nuclear receptor subfamily 1 group I member 2 (Homo sapiens, UniProt O75469); test: Activation of PXR (unknown origin); format: toxicity
T1 sequence (O75469 whole entry): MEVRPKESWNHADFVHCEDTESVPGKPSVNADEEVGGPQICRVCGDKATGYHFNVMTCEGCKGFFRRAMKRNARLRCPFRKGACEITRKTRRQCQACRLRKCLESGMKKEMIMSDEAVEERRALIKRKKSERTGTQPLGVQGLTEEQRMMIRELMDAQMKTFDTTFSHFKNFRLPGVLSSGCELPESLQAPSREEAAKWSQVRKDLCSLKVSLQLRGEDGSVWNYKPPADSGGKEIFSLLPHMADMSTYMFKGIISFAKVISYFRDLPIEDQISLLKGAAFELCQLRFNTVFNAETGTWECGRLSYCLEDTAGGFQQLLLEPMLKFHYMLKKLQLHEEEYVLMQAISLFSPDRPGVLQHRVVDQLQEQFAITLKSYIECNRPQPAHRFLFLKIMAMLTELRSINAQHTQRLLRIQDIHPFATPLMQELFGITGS

PXR (NR1I2) = target: T2, PXR (NR1I2) (Homo sapiens, UniProt O75469); test: Activation of PXR (unknown origin) assessed as maximal efficacy relative to control; format: toxicity
T2 sequence (O75469 whole entry): T1 sequence (O75469 whole entry)

[2] = MRT in Wistar Han rat at 5 mg/kg, po or 2 mg/kg, iv measured after 24 hrs; format: ADME, organism-based; conditions: in vivo
Outline: (§1)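 Wistar Han rats were dosed IV at 2 mg/kg in DMSO/PEG400/H2O 20/60/20 at 1 mL/kg, and PO at 5 mg/kg in PEG400/Tween80/H2O 40/10/50 at 2 mL/kg. Sampling ran to a 24 h end point.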

[3] = Oral bioavailability in Wistar Han rat at 5 mg/kg measured after 24 hrs; format: ADME, organism-based; conditions: in vivo; outline: as §1
[4] = Intrinsic clearance in Wistar Han rat at 5 mg/kg, po or 2 mg/kg, iv measured after 24 hrs; format: ADME, organism-based; conditions: in vivo; outline: as §1
[5] = Unbound brain-to-plasma concentration ratio in rat; format: ADME; conditions: read-out: K(p,uu,brain)
[6] = Plasma protein binding in human assessed as unbound fraction; format: ADME, cell-free
[7] = Unbound volume of distribution in Wistar Han rat at 5 mg/kg, po or 2 mg/kg, iv measured after 24 hrs; format: ADME, organism-based; conditions: in vivo; outline: as §1
[8] = […] clearance in Beagle dog at 1 mg/kg, po in 30% captisol formulation or 0.5 mg/kg, iv measured after 24 hrs; format: ADME, organism-based, Canis lupus familiaris; conditions: in vivo
Outline: (§2)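 Beagle dogs were given 0.5 mg/kg IV in DMSO/PEG400/H2O 20/60/20 at 0.5 mL/kg, and 1 mg/kg PO in 30% Captisol at 2 mL/kg. Sampling ran to a 24 h end point.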

[9] = Unbound volume of distribution in Beagle dog at 1 mg/kg, po in 30% captisol formulation or 0.5 mg/kg, iv measured after 24 hrs; format: ADME, organism-based, Canis lupus familiaris; conditions: in vivo; outline: as §2
[10] = Octanol-water partition coefficient, logD of the compound; format: physicochemical
[11] = Plasma protein binding in rat assessed as unbound fraction; format: ADME, cell-free
[12] = MRT in Beagle dog at 1 mg/kg, po in 30% captisol formulation or 0.5 mg/kg, iv measured after 24 hrs; format: ADME, organism-based, Canis lupus familiaris; conditions: in vivo; outline: as §2
[13] = Metabolic stability in human hepatocytes assessed as intrinsic clearance; format: ADME, cell-based, Hepatocyte; conditions: read-out: CLH
[14] = Oral bioavailability in Beagle dog at 1 mg/kg in 30% captisol formulation measured after 24 hrs; format: ADME, organism-based, Canis lupus familiaris; conditions: in vivo; outline: as §2
[15] = Plasma protein binding in dog assessed as unbound fraction; format: ADME, cell-free, Canis lupus familiaris
[16] = MRT in rat; format: ADME; conditions: in vivo
[17] = MRT in Wistar Han rat at 4 mg/kg, po measured after 24 hrs; format: ADME, organism-based; conditions: in vivo
Outline: (§3)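 Wistar Han rat PK study with a 24 h end point, using an oral dose of 4 mg/kg.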

[18] = Oral bioavailability in Wistar Han rat at 4 mg/kg measured after 24 hrs; format: ADME, organism-based; conditions: in vivo; outline: as §3
[19] = Unbound volume of distribution in Wistar Han rat at 4 mg/kg, po measured after 24 hrs; format: ADME, organism-based; conditions: in vivo; outline: as §3
[20] = Clearance in Wistar Han rat at 4 mg/kg, po measured after 24 hrs; format: ADME, organism-based; conditions: in vivo; outline: as §3
[21] = Intrinsic clearance in Wistar Han rat at 4 mg/kg, po measured after 24 hrs; format: ADME, organism-based; conditions: in vivo; outline: as §3
[22] = Oral bioavailability in Beagle dog at 1 mg/kg in 10% tween 80 formulation measured after 24 hrs; format: ADME, organism-based, Canis lupus familiaris; conditions: in vivo
Outline: (§4)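 Beagle dogs were given 0.5 mg/kg IV in DMSO/PEG400/H2O 20/60/20 at 0.5 mL/kg, and 1 mg/kg PO in a 10% Tween 80 formulation. Sampling ran to a 24 h end point.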

[23] = MRT in Beagle dog at 1 mg/kg, po in 10% tween 80 formulation or 0.5 mg/kg, iv measured after 24 hrs; format: ADME, organism-based, Canis lupus familiaris; conditions: in vivo; outline: as §4
[24] = […] clearance in Beagle dog at 1 mg/kg, po in 10% tween 80 formulation or 0.5 mg/kg, iv measured after 24 hrs; format: ADME, organism-based, Canis lupus familiaris; conditions: in vivo; outline: as §4
[25] = Unbound volume of distribution in Beagle dog at 1 mg/kg, po in 10% tween 80 formulation or 0.5 mg/kg, iv measured after 24 hrs; format: ADME, organism-based, Canis lupus familiaris; conditions: in vivo; outline: as §4

Structure (SMILES)	EC50 [1] [µM]	Emax (PXR (NR1I2)) [%]	MRT [2] [h]	bioavailability [3] [%]	CL [4] [mL/min/kg]	Kp uu [5]	fraction unbound [6]	Vdu [7] [L/kg]	CL [8] [mL/min/kg]	Vdu [9] [L/kg]	fraction unbound [11]	MRT [12] [h]	CLint scaled [13] [mL/min/kg]	bioavailability [14] [%]	fraction unbound [15]	further results
Cc1nnc(-c2ccc(-c3ccc(F)c4c3C(=O)N([C@H](C3CC3)C(C)(C)O)C4)cc2)o1	8.9	97														
Cc1nnc(-c2ccc(-c3c(F)c(F)cc4c3C(=O)N([C@@H](C(C)(C)O)C(F)(F)F)C4)cc2)o1	12	80	9.9	83	30	0.4	0.067	18	23	14	0.037	11	4.5	79	0.11	logD [10]: 2.7
CCOc1ccccc1C(=O)Nc1cccc2c1C(=O)N(CC1CC1)C2	4.3	81														MRT [16]: 1.4 h
Cc1nnc(-c2ccc(-c3cc(F)cc4c3C(=O)N([C@H](C3CC3)C(C)(C)O)C4)cc2)o1	25	75					0.046		21	12	0.026	10	19	100	0.2	MRT [17]: 2.3 h; bioavailability [18]: 38%; Vdu [19]: 16 L/kg; CL/F [20]: 3 mL/min/kg; CL [21]: 120 mL/min/kg
Cc1nnc(-c2ccc(-c3c(F)c(F)cc4c3C(=O)N([C@H](C3CC3)C(C)(C)O)C4)cc2)o1	6.1	100	5.7	36	30	0.2	0.098	10	11	7.1	0.038	10	33	75	0.2	
Cc1nnc(-c2ccc(-c3c(F)ccc4c3C(=O)N([C@H](C3CC3)C(C)(C)O)C4)cc2)o1	5.2	100														
Cc1nnc(-c2ccc(-c3c(F)cc(F)c4c3C(=O)N([C@@H](C(C)(C)O)C(F)(F)F)C4)cc2)o1	14	100														
Cc1nnc(-c2ccc(-c3c(F)cc(F)c4c3C(=O)N([C@H](C3CC3)C(C)(C)O)C4)cc2)o1	4.6	100														
CN1Cc2cc(-c3cccc4c3C(=O)N([C@H](C3CC3)C(C)(C)O)C4)ccc2C1=O	> 30	11														
Cc1nnc(-c2ccc(-c3cccc4c3C(=O)N([C@H](C3CC3)C(C)(C)O)C4)cc2)o1	29	89	3	100	211	0.5	0.032	36			0.013		15		0.1	bioavailability [22]: 81%; logD [10]: 2.3; MRT [23]: 8.6 h; CL [24]: 13 mL/min/kg; Vdu [25]: 9.9 L/kg
Cc1nnc(-c2ccc(-c3cc(F)c(F)c4c3C(=O)N([C@H](C3CC3)C(C)(C)O)C4)cc2)o1			3.7	57	169	0.1	0.05	36	17	17	0.021	11	13	64	0.14	
